# Sampled rows, rich in hits. Any-hit rate of the full collection: about 3.3%.
# rCAG RNA binder: binders of r(CAG) RNA repeats, primary screen, biochemical, fluorescence | inhibition, % at 3 µM | 370,000 tested, 1.3% active | r(CAG) RNA repeat, TO-PRO-1 dye displacement fluorescence | AID 651821, 2012;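 active = inhibition above the plate cutoff, the mean of all test compounds on that plate plus 3 SD, cut at about 35% in these data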;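 also: 0% = DMSO alone and 100% = 100 µM mitoxantrone as full dye displacement; higher means more dye released from RNA so lower well fluorescence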
# ABHD4 inh: ABHD4 inhibitors, primary screen, biochemical, fluorescence polarization, mouse. (Lyso)-N-acylphosphatidylethanolamine lipase (Mus musculus), Q8VD66. 370,000 tested, 0.54% active. purified mABHD4, FP-Rh probe fluorescence polarization. inhibition, % at 8.92 µM;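 active = inhibition exceeding the mean over every tested compound plus 3 SD, cut at about 30% in these data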;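 also: 0% = plate median of compound wells and 100% = S159A mutant with DMSO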
# Target sequence (Q8VD66 whole entry, looked up): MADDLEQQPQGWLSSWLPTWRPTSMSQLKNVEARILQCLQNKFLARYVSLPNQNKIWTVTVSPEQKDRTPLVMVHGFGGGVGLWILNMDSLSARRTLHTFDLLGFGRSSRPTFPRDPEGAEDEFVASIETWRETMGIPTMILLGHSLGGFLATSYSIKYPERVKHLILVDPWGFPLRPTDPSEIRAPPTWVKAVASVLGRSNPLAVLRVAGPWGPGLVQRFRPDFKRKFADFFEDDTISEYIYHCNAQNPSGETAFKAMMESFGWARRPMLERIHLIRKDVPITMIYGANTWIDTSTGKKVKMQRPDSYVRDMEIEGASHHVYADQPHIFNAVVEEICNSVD
#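 Test system: mABHD4 protein | Buffer or medium: HEPES pH 7.0 buffer, 150 mM NaCl, 0.01% Pluronic F-127 | Probe or stimulus: FP-Rh fluorescent activity-based probe, added after compound pre-incubation | Timing: Pre-incubation 45 min, probe exposure 60 min, at 25 °C | Technique: Fluorescence polarization, excitation 525 nm, emission 598 nm, BODIPY TMR filters | Repeats: Single well per compound (singlicate)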
# SIAE inh: human SIAE inhibitors, primary screen, biochemical, fluorescence polarization, FP-Rh probe, 1536-well HTS; Sialate O-acetylesterase (Homo sapiens), Q9HAT2; SIAE FP-Rh probe binding; inhibition, % at 9.66 µM; 370,000 tested, 0.69% active; AID 1053197, 2014;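 active = inhibition above a cutoff: mean of compounds within the control limits plus 3 SD of those, cut at about 17% in these data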;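 also: 0% = plate median of compound wells and 100% = probe without SIAE protein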
# TCR CD3 inh: inhibitors of human TCR-CD3 interaction, primary screen, biochemical, fluorescence, TAMRA-labeled TCR probe. T-cell receptor (TCR). inhibition, % at 9.4 µM. 360,000 tested, 0.37% active; in the data active = inhibition above about 19%;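 also: recombinant mutant TCR 2C K166C tagged with TAMRA read by polarization; 0% = receptor in buffer alone and 100% = receptor with positive control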
# PRMT1 inh: PRMT1 methyltransferase inhibitors, primary screen, biochemical, fluorescence polarization; Protein arginine N-methyltransferase 1 (Homo sapiens), Q99873; recombinant PRMT1, activity-based probe fluorescence polarization; inhibition, % at 2.79 µM; 370,000 tested, 1.3% active;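 active = inhibition above about 21% made by adding two undisclosed values, limit read from the data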
# rCAG binder conf: small molecules binding CAG repeat RNA – biochemical, fluorescence, confirmation | shares compounds with rCAG RNA binder | inhibition, % at 3 µM | AID 652065, 2013 | r(CAG) RNA repeat, TO-PRO-1 dye displacement fluorescence | 4,300 tested, 70% active;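 active = inhibition above a per-plate cutoff, the mean inhibition of sample wells plus 3 SD, cut at about 35% in these data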;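 also: loss of TO-PRO-1 fluorescence as compound displaces dye from 1x1 AA loop RNA; 0% = DMSO only wells and 100% = 100 µM mitoxantrone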
# dCAG dye counter: displacement of TO-PRO-1 from CAG DNA duplex, counter-screen for rCAG RNA repeat binder project, biochemical, fluorescence, TO-PRO-1 dye, d(CAG) DNA oligo | shares compounds with rCAG RNA binder | d(CAG) DNA oligo TO-PRO-1 dye displacement | inhibition, % at 3 µM | 4,300 tested, 94% active | AID 652068, 2013;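 active = inhibition above its plate's cutoff, the mean test-well inhibition plus 3 SD, cut at about 4.8% in these data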;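 also: 0% = DNA dye mix with DMSO and 100% = 100 µM mitoxantrone; hits displace the dye from DNA and so lower well fluorescence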
# dCAG dye DR: inhibitors of DNA CAG/GTC TO-PRO-1 complex, dose response, counter-screen for rCAG RNA repeat binder project, biochemical, fluorescence, TO-PRO-1 dye. shares compounds with rCAG RNA binder. IC50, µM. DNA CAG/GTC duplex TO-PRO-1 dye displacement fluorescence. AID 686960, 2013. 250 tested, 20% active; in the data active = IC50 below about 10 µM
# Active calls of the source: *; i = inactive; . = no result shown.
SMILES,rCAG RNA binder,ABHD4 inh,SIAE inh,TCR CD3 inh,PRMT1 inh,rCAG binder conf,dCAG dye counter,others
CCN(CC)c1ccc(/C=C2/C(=O)c3ccc(C(=O)O)cc3C2=O)cc1,55*,-48,-104,-27,4,82*,48*,
CN(C)/C=C/C(=O)c1ccc([N+](=O)[O-])c(CS(=O)(=O)c2ccccc2)c1,35*,-1,6,-1,2,4,3,
O=C(CCc1ccccc1)N[C@H]1[C@H](OCc2ccccc2)CCC[C@@]12C(=O)N(Cc1ccccc1)c1ccc(-c3ccsc3)cc12,8,-11,-12,.,7,.,.,
Cn1cc(C2(c3c[nH]c4ccccc34)CCN(C(=O)OC(C)(C)C)CC2)c2ccccc21,5,-32,3,.,-2,.,.,
O=C(Nc1cccc(-c2nc3ccccc3o2)c1)c1cccnc1,0,-3,-3,1,-2,.,.,
CCCOc1cccc(C2C(C(=O)c3ccc(C)o3)=C(O)C(=O)N2c2nc(C)c(C(C)=O)s2)c1 (stereo unspecified),36*,-5,-15,-11,3,57*,18*,dCAG dye DR=i
O=C(Nc1sc2c(c1C(=O)O)CCCC2)c1ccc(Cl)cc1,69*,16,-5,3,-1,50*,14*,
Cc1cccc2sc(NNC(=O)c3ccc(S(=O)(=O)N4CCCC(C)C4)cc3)nc12 (stereo unspecified),53*,21,16,-3,4,45*,19*,
CCNC(=S)NNC(=O)c1cc(-c2cccc(C)c2)nc2ccccc12,43*,-3,-4,-2,-8,40*,12*,
NC(=O)C1CCN(C2=C(NS(=O)(=O)c3ccccc3)C(=O)c3ccccc3C2=O)CC1,-3,1,7,5,-1,.,.,
COc1ccc(-n2c(=O)c(CCC(=O)NCCc3ccccc3F)nc3ccccc32)cc1,4,-48,-43,-24,1,.,.,
C=CCN1[C@H](C#N)[C@@H](c2ccccc2)[C@H]1CO,4,2,-1,.,-4,.,.,
O=C(Nc1ccc(S(=O)(=O)Nc2nccs2)cc1)c1ccc(N2C(=O)c3ccccc3C2=O)cc1,45*,-36,-88,-2,-2,56*,24*,
Cc1cc(NS(=O)(=O)c2ccc(NC(=O)C(c3ccccc3)c3ccccc3)cc2)no1,59*,-14,2,15,0,47*,18*,
Cc1nn(C)cc1NC(=O)C[C@H]1CC[C@H]2[C@@H](COc3ccc(NC(=O)Nc4ccccc4)cc3C(=O)N2C)O1,3,10,0,.,-3,.,.,
CCOC(=O)[C@@]12CCCC=C1N(CCc1ccc(Cl)cc1)C(=O)[C@H]2CC(=O)N1CCCC1,6,3,3,.,1,.,.,
Cc1ccc(C(=O)Nc2ccc(C)c(S(=O)(=O)Nc3ccccc3Cl)c2)s1,36*,-77,-28,4,0,46*,16*,
COc1ccc(C(=O)N[C@@H]2CC[C@@]34CCCN3C(=O)CCC[C@H]4[C@H]2C)cc1,.,7,2,.,2,.,.,
CCCCCC[C@H](CN(CCCC)S(C)(=O)=O)c1ccccc1,0,-1,6,.,-1,.,.,
O=C1CCCC2=C1C(c1ccccc1)NC(=S)N2 (stereo unspecified),2,-2,10,2,4,.,.,
CCOc1ccc(-n2c(COc3ccc(C)cc3)nnc2SCC(=O)Nc2ccc(F)c(F)c2)cc1,7,-5,-3,.,0,.,.,
COc1ccc(-c2csc(/C(C#N)=C(\O)CSc3nccn3C)n2)cc1OC,38*,8,-8,1,-1,59*,22*,
Cc1cc(C)nc(NS(=O)(=O)c2ccc(NC(=O)CN3C(=O)S/C(=C\c4ccccc4)C3=O)cc2)n1,60*,-20,-23,1,2,69*,30*,
CN(C)S(=O)(=O)c1cccc(C(=O)N/N=C\c2ccccc2)c1,0,3,1,.,0,.,.,
CCOc1cccc(NC(=O)/C(C#N)=C\c2cn(CC(=O)O)c3ccccc23)c1,57*,-1,-13,-2,0,56*,18*,
SMILES,rCAG RNA binder,ABHD4 inh,SIAE inh,TCR CD3 inh,PRMT1 inh,rCAG binder conf,dCAG dye counter,others
CCOC(=O)c1c(C)oc2cc(Cl)c(O)c(CN(C)C)c12,-6,-4,-5,-3,8,.,.,
COc1ccc(C=NNc2ccc([N+](=O)[O-])cc2S(=O)(=O)Nc2ccccc2C(=O)O)cc1OC,90*,-2,-14,3,14,94*,75*,
O=C(NCC1CC1)c1ccc2nc([C@@H]3O[C@H](CO)[C@H](O)[C@H](O)[C@H]3O)[nH]c2c1,2,-7,1,0,3,.,.,
O=C(O[C@H]1CC[C@@]23CCCN2C(=O)CCC[C@H]3C1)N1CCOCC1,.,9,-1,.,2,.,.,
O=C(OC12CCCN(C1)/C(=C/c1ccncc1)C2)c1ccco1 (stereo unspecified),3,2,9,.,-4,.,.,
O=C(O)c1cc(S(=O)(=O)N2CCN(S(=O)(=O)c3ccc4ccccc4c3)CC2)ccc1Br,53*,15,-5,-8,4,43*,15*,
COc1ccc(-c2cn(-c3ccc(C)c(Cl)c3)c(=S)[nH]2)cc1OC,10,6,0,-1,7,.,.,
Cc1ccc([C@H]2C(C(=O)O)=CC[C@@H](c3cccs3)N2S(=O)(=O)c2ccc(C)cc2)cc1,61*,12,1,6,3,48*,17*,
Cc1ccc(-c2nc3ccc(C)cn3c2Cc2ccccc2C(F)(F)F)cc1,36*,10,-8,0,-2,20,4,
Cc1ccc(N)c([N+](=O)[O-])c1,2,0,1,5,-8,.,.,
Cc1ccc(Nc2nc(-c3ccccc3)cs2)nc1,47*,18,4,4,2,4,1,
Cc1cc(C)c2nc(N3C(=O)C(O)=C(C(=O)c4ccco4)C3c3ccco3)sc2c1 (stereo unspecified),81*,-16,-15,9,13,82*,49*,
Cc1ccc(S(=O)(=O)N(Cc2ccc(Cl)cc2)c2ccccc2C(=O)O)cc1,30,5,1,8,0,.,.,
CCOc1cc(/C=C2\C(=N)N3N=C(S(C)(=O)=O)SC3=NC2=O)ccc1OCCOc1cccc(OC)c1,49*,-18,-27,3,5,92*,73*,
CCC(C)[C@@H](C(=O)OC)N(Cc1cn(Cc2ccccc2)nn1)S(=O)(=O)c1ccccc1Br (stereo partly specified),-1,-4,2,.,-1,.,.,

# Compound activity (PubChem BioAssay)
